Results taken from ChEMBL document CHEMBL4330069, “Boosting the efficacy of anti-MRSA β-lactam antibiotics via an easily accessible, non-cytotoxic and orally bioavailable FtsZ inhibitor” (Eur J Med Chem, 2019).
Converted amounts (≈) assume the structure as drawn.

Key:
Format in all cases: functional
Staphylococcus aureus [1] = assay: Antibacterial activity against multidrug-resistant Staphylococcus aureus isolate 2490 by broth microdilution assay
Outline: (§1)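 Broth microdilution MIC per CLSI guidelines against clinical MRSA isolates, for β-lactams and test compound alone and in combination. Compounds were dissolved in DMSO. Growth was read by eye, in duplicate. FIC index = FIC(compound) + FIC(drug); synergy defined as FIC index ≤0.5.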

Staphylococcus aureus [2] = assay: Antibacterial activity against multidrug-resistant Staphylococcus aureus isolate 231 by broth microdilution assay; outline: as §1
Staphylococcus aureus [3] = assay: Antibacterial activity against multidrug-resistant Staphylococcus aureus isolate 1717 by broth microdilution assay; outline: as §1
Staphylococcus aureus [4] = assay: Antibacterial activity against multidrug-resistant Staphylococcus aureus isolate 3580 by broth microdilution assay; outline: as §1
Staphylococcus aureus [5] = assay: Synergistic antibacterial activity against multidrug-resistant Staphylococcus aureus isolate 3589 in presence of amoxicillin by broth microdilution assay
Staphylococcus aureus [6] = assay: Synergistic antibacterial activity against multidrug-resistant Staphylococcus aureus isolate 3411 in presence of amoxicillin by broth microdilution assay
Outline: (§2)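 CLSI broth microdilution on clinical MRSA isolates. MICs were measured for the β-lactam alone, the test agent alone and the two combined. Compounds were dissolved in DMSO, and growth inhibition was scored by eye. FIC index is the sum, over both agents, of MIC in combination divided by MIC alone. An FIC index ≤0.5 was taken as synergy.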

Staphylococcus aureus [7] = assay: Synergistic antibacterial activity against multidrug-resistant Staphylococcus aureus isolate 1136 in presence of amoxicillin by broth microdilution assay; outline: as §1
Staphylococcus aureus [8] = assay: Synergistic antibacterial activity against multidrug-resistant Staphylococcus aureus isolate 757 in presence of amoxicillin by broth microdilution assay
Staphylococcus aureus [9] = assay: Synergistic antibacterial activity against multidrug-resistant Staphylococcus aureus isolate 774 in presence of amoxicillin by broth microdilution assay
Staphylococcus aureus [10] = assay: Synergistic antibacterial activity against multidrug-resistant Staphylococcus aureus isolate 254 in presence of methicillin by broth microdilution assay; outline: as §2
Staphylococcus aureus [11] = assay: Synergistic antibacterial activity against multidrug-resistant Staphylococcus aureus isolate 1344 in presence of methicillin by broth microdilution assay
Outline: (§3)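 Clinical MRSA isolate panel; compound and β-lactam tested alone and in combination by CLSI broth microdilution, compounds dissolved in DMSO, growth inhibition scored by eye, run in duplicate. FIC index = FIC(compound) + FIC(drug), each the MIC in combination divided by the MIC alone; an index ≤ 0.5 was called synergy.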

Staphylococcus aureus [12] = assay: Synergistic antibacterial activity against multidrug-resistant Staphylococcus aureus isolate 358 in presence of methicillin by broth microdilution assay
Staphylococcus aureus [13] = assay: Synergistic antibacterial activity against multidrug-resistant Staphylococcus aureus isolate 254 in presence of cloxacillin by broth microdilution assay; outline: as §2
Staphylococcus aureus [14] = assay: Synergistic antibacterial activity against multidrug-resistant Staphylococcus aureus isolate 3267 in presence of cloxacillin by broth microdilution assay; outline: as §2
Staphylococcus aureus [15] = assay: Synergistic antibacterial activity against multidrug-resistant Staphylococcus aureus isolate 1749 in presence of cloxacillin by broth microdilution assay; outline: as §3
Staphylococcus aureus [16] = assay: Synergistic antibacterial activity against multidrug-resistant Staphylococcus aureus isolate 1402 in presence of cloxacillin by broth microdilution assay; outline: as §3
Staphylococcus aureus [17] = assay: Synergistic antibacterial activity against multidrug-resistant Staphylococcus aureus isolate 417 in presence of cefuroxime by broth microdilution assay
Staphylococcus aureus [18] = assay: Synergistic antibacterial activity against multidrug-resistant Staphylococcus aureus isolate 2895 in presence of cefuroxime by broth microdilution assay; outline: as §2
Staphylococcus aureus [19] = assay: Synergistic antibacterial activity against multidrug-resistant Staphylococcus aureus isolate 3267 in presence of cefuroxime by broth microdilution assay; outline: as §2
Staphylococcus aureus [20] = assay: Synergistic antibacterial activity against multidrug-resistant Staphylococcus aureus isolate 2490 in presence of meropenem by broth microdilution assay; outline: as §3
Staphylococcus aureus [21] = assay: Synergistic antibacterial activity against multidrug-resistant Staphylococcus aureus isolate 3332 in presence of meropenem by broth microdilution assay; outline: as §2
Staphylococcus aureus [22] = assay: Synergistic antibacterial activity against multidrug-resistant Staphylococcus aureus isolate 3267 in presence of meropenem by broth microdilution assay; outline: as §2
Staphylococcus aureus [23] = assay: Synergistic antibacterial activity against multidrug-resistant Staphylococcus aureus isolate 757 assessed as fractional Inhibitory concentration index in presence of amoxicillin by broth microdilution assay
Staphylococcus aureus [24] = assay: Synergistic antibacterial activity against multidrug-resistant Staphylococcus aureus isolate 1402 assessed as fractional Inhibitory concentration index in presence of amoxicillin by broth microdilution assay
Outline: (§4)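 CLSI broth microdilution run on clinical MRSA isolates with each β-lactam alone, the test agent alone, and the two combined; agents dissolved in DMSO. Growth inhibition was read by eye. FIC index = FIC(compound) + FIC(β-lactam), where each FIC is the MIC in combination divided by the MIC alone. An index ≤0.5 was taken as synergy.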

Staphylococcus aureus [25] = assay: Synergistic antibacterial activity against multidrug-resistant Staphylococcus aureus isolate 200 assessed as fractional Inhibitory concentration index in presence of amoxicillin by broth microdilution assay; outline: as §4
Staphylococcus aureus [26] = assay: Synergistic antibacterial activity against multidrug-resistant Staphylococcus aureus isolate 85 assessed as fractional Inhibitory concentration index in presence of amoxicillin by broth microdilution assay
Staphylococcus aureus [27] = assay: Synergistic antibacterial activity against multidrug-resistant Staphylococcus aureus isolate 3332 assessed as fractional Inhibitory concentration index in presence of methicillin by broth microdilution assay
Staphylococcus aureus [28] = assay: Synergistic antibacterial activity against multidrug-resistant Staphylococcus aureus isolate 757 assessed as fractional Inhibitory concentration index in presence of methicillin by broth microdilution assay
Staphylococcus aureus [29] = assay: Synergistic antibacterial activity against multidrug-resistant Staphylococcus aureus isolate 2919 assessed as fractional Inhibitory concentration index in presence of methicillin by broth microdilution assay
Staphylococcus aureus [30] = assay: Synergistic antibacterial activity against multidrug-resistant Staphylococcus aureus isolate 2728 assessed as fractional Inhibitory concentration index in presence of methicillin by broth microdilution assay
Staphylococcus aureus [31] = assay: Synergistic antibacterial activity against multidrug-resistant Staphylococcus aureus isolate 358 assessed as fractional Inhibitory concentration index in presence of methicillin by broth microdilution assay
Staphylococcus aureus [32] = assay: Synergistic antibacterial activity against multidrug-resistant Staphylococcus aureus isolate 2973 assessed as fractional Inhibitory concentration index in presence of methicillin by broth microdilution assay
Staphylococcus aureus [33] = assay: Synergistic antibacterial activity against multidrug-resistant Staphylococcus aureus isolate 774 assessed as fractional Inhibitory concentration index in presence of cloxacillin by broth microdilution assay
Staphylococcus aureus [34] = assay: Synergistic antibacterial activity against multidrug-resistant Staphylococcus aureus isolate 2973 assessed as fractional Inhibitory concentration index in presence of cloxacillin by broth microdilution assay
Staphylococcus aureus [35] = assay: Synergistic antibacterial activity against multidrug-resistant Staphylococcus aureus isolate 256 assessed as fractional Inhibitory concentration index in presence of cefuroxime by broth microdilution assay
Staphylococcus aureus [36] = assay: Synergistic antibacterial activity against multidrug-resistant Staphylococcus aureus isolate 1136 assessed as fractional Inhibitory concentration index in presence of cefuroxime by broth microdilution assay; outline: as §4
Staphylococcus aureus [37] = assay: Synergistic antibacterial activity against multidrug-resistant Staphylococcus aureus isolate 2516 assessed as fractional Inhibitory concentration index in presence of cefuroxime by broth microdilution assay; outline: as §4
Staphylococcus aureus [38] = assay: Synergistic antibacterial activity against multidrug-resistant Staphylococcus aureus isolate 2895 assessed as fractional Inhibitory concentration index in presence of meropenem by broth microdilution assay
Staphylococcus aureus [39] = assay: Synergistic antibacterial activity against multidrug-resistant Staphylococcus aureus isolate 1749 assessed as fractional Inhibitory concentration index in presence of meropenem by broth microdilution assay; outline: as §4

CCCCCCCCCNc1ccc(F)c(C(N)=O)c1F
MIC (Staphylococcus aureus [1]): 16 mg/L (≈ 53.6 µM) | MIC (Staphylococcus aureus [2]): 8 mg/L (≈ 26.8 µM) | MIC (Staphylococcus aureus [3]): 2 mg/L (≈ 6.7 µM) | MIC (Staphylococcus aureus [4]): 32 mg/L (≈ 107 µM) | MIC (Staphylococcus aureus [5]): 8 mg/L | MIC (Staphylococcus aureus [6]): 4 mg/L | MIC (Staphylococcus aureus [7]): 16 mg/L | MIC (Staphylococcus aureus [8]): 2 mg/L | MIC (Staphylococcus aureus [9]): 8 mg/L | MIC (Staphylococcus aureus [10]): 4 mg/L | MIC (Staphylococcus aureus [11]): 4 mg/L | MIC (Staphylococcus aureus [12]): 2 mg/L | MIC (Staphylococcus aureus [13]): 2 mg/L | MIC (Staphylococcus aureus [14]): 1 mg/L | MIC (Staphylococcus aureus [15]): 0.5 mg/L | MIC (Staphylococcus aureus [16]): 1 mg/L | MIC (Staphylococcus aureus [17]): 2 mg/L | MIC (Staphylococcus aureus [18]): 4 mg/L | MIC (Staphylococcus aureus [19]): 2 mg/L | MIC (Staphylococcus aureus [20]): 4 mg/L | MIC (Staphylococcus aureus [21]): 4 mg/L | MIC (Staphylococcus aureus [22]): 8 mg/L | fractional inhibitory concentration index (FICI) (Staphylococcus aureus [23]): 0.3 | fractional inhibitory concentration index (FICI) (Staphylococcus aureus [24]): 1 | fractional inhibitory concentration index (FICI) (Staphylococcus aureus [25]): 0 | fractional inhibitory concentration index (FICI) (Staphylococcus aureus [26]): 0 | fractional inhibitory concentration index (FICI) (Staphylococcus aureus [27]): 0.3 | fractional inhibitory concentration index (FICI) (Staphylococcus aureus [28]): 0.1 | fractional inhibitory concentration index (FICI) (Staphylococcus aureus [29]): 0.4 | fractional inhibitory concentration index (FICI) (Staphylococcus aureus [30]): 0.2 | fractional inhibitory concentration index (FICI) (Staphylococcus aureus [31]): 0.3 | fractional inhibitory concentration index (FICI) (Staphylococcus aureus [32]): 0.3 | fractional inhibitory concentration index (FICI) (Staphylococcus aureus [33]): 0.5 | fractional inhibitory concentration index (FICI) (Staphylococcus aureus [34]): 0.1 | fractional inhibitory concentration index (FICI) (Staphylococcus aureus [35]): 0 | fractional inhibitory concentration index (FICI) (Staphylococcus aureus [36]): 0.1 | fractional inhibitory concentration index (FICI) (Staphylococcus aureus [37]): 0.1 | fractional inhibitory concentration index (FICI) (Staphylococcus aureus [38]): 2.1 | fractional inhibitory concentration index (FICI) (Staphylococcus aureus [39]): 10
